# An excerpt weighted towards active compounds, which were near 4.9% of everything screened.
# NF-kB expr up = activators of NF-kB expression in neurons, primary screen, cell-based, HTS; human neuronal cells, NF-kB reporter expression; active compounds read high; fold change at 12.5 µM; actives 1.6% (n = 190,000); in the data active = fold change above about 3.3
# STAT1 activator = STAT1 signaling activators, primary screen, cell-based, HTS, luciferase reporter; NIH 3T3 STAT1-luciferase reporter, IFN-gamma, luminescence; 100% = IFN-gamma alone, no compound; activation (% of control), % at 5.5 µM; actives 2.6% (n = 200,000); AID 932, 2007;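 active = activation above the screen-wide mean activation plus 3 SD, cut at about 130% in these data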;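 note: raw ratio to IFN-gamma control signal so 100% means no change and 0% no light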
# STAT3 act = IL-6 driven STAT3 reporter potentiators, primary screen, U3A cells, luciferase, luminescence, MLSCN library; IL-6 STAT3-luciferase reporter; 100% = signal with IL-6 EC80 alone; activation (% of control), % at 5.6 µM; actives 0.91% (n = 190,000); AID 871, 2007;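 active = activation above the screen-wide mean of compound activation plus 3 SD, cut at about 130% in these data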;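 note: 0% = background luminescence of wells with medium and substrate only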
#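 Test system: human U3A cells carrying STAT3-luciferase construct; control set: IL-6-only wells as 100% reference; timing: compound pre-incubation 1 h before IL-6, then 6 h stimulation at 37 °C; also added: IL-6 stimulus at 33 ng/mL final; evaluation: % activation versus median of IL-6-stimulated wells; detection: reporter luminescence signal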
# STAT1 blocker = STAT1 signaling inhibitors, primary screen, cell-based, HTS, luciferase reporter | inhibition, % at 5.5 µM | NIH 3T3 STAT1-luciferase reporter, IFN-gamma, luminescence | actives 0.35% (n = 200,000);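 active = inhibition above a set limit, the mean inhibition across all tested compounds plus 3 SD, cut at about 34% in these data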;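 note: 0% = IFN-gamma with DMSO and 100% = IFN-gamma with 300 µM nifuroxazide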
# APP 5'UTR act = activators of APP 5'UTR luciferase reporter, primary screen, SH-SY5Y cells; SH-SY5Y APP 5'UTR luciferase reporter, luminescence; zero percent = DMSO vehicle wells; activation, % at 2 µM; actives 1% (n = 190,000);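 active = activation above a set limit, based on mean plus 3 SD of controls, cut at about 140% in these data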
# STAT3 inh = IL-6 driven STAT3 reporter inhibitors, primary screen, U3A cells, luciferase, luminescence, MLSCN library; IL-6 STAT3-luciferase reporter; host cell line lacks STAT1; inhibition, % at 5.5 µM; actives 0.89% (n = 190,000);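 active = inhibition above the mean inhibition across all screened compounds plus 3 SD, cut at about 44% in these data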;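 note: 0% = DMSO only wells and 100% = 100 µM nifuroxazide control wells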
# * = called active by the depositor; . = no result given.
SMILES,NF-kB expr up,STAT1 activator,STAT3 act,STAT1 blocker,APP 5'UTR act,STAT3 inh
COc1ccc(/C=N/NC(=O)c2ccc3ccccc3c2)cc1OS(=O)(=O)c1ccc(NC(C)=O)cc1,0.61,94.1,93.7,6.5,-71.5,13.7
COc1ccc(-c2csc(NC(=O)c3nc(-c4ccccc4)oc3C)n2)cc1,0.93,101.4,91.9,-1.6,2.8,20.4
Cc1ccc(NC(=O)COC(=O)C2CSC3(C)CCC(=O)N23)cc1S(=O)(=O)N1CCOCC1 (stereo not drawn),1.52,102.3,110.2,-3.6,-9.1,-10.7
Clc1ccc(-n2ncc3c(NCc4ccco4)ncnc32)cc1,2.68,149.9*,95.5,-54.6,127.9,12.6
O=C(c1cc(-c2ccc(Cl)cc2)on1)N1CCOCC1,5.05*,143.7*,66.3,-47.8,158.5*,43.0
Cc1ccc(Nc2cc(-n3nc(C)cc3C)ncn2)c(C)c1,1.29,90.3,87.1,10.9,0.9,21.1
CCOC(=O)COn1c(=O)c(-c2cc3ccccc3o2)[n+]([O-])c2ccccc21,2.85,142.4*,150.7*,-46.6,100.0,-63.2
CSc1nc(-c2ccc(N(C)C)cc2)c(C#N)c(=O)n1C,2.12,124.9,.,-28.9,24.4,.
COc1cc(NC(=O)c2ccccc2)cc(OC)c1,3.44*,113.0,99.2,-15.2,136.7*,7.3
O=C(Nc1ccc(-c2noc(COc3ccccc3Cl)n2)cc1)c1ccco1,1.87,131.7*,87.3,-34.4,76.2,18.0
Cn1c(NC(=S)Nc2ccccc2)nc2ccccc21,1.12,141.5*,82.5,-47.3,160.3*,21.2
COc1ccc2nc(NC(=S)NC(=O)c3ccco3)sc2c1,2.18,145.7*,97.1,-52.8,161.4*,9.6
COc1ccc(-c2cn3c4c(sc3n2)CCCC4)cc1,7.36*,124.3,82.9,-11.1,129.8,20.6
OCC1CCCN(C(=S)Nc2ccc(Oc3ccccc3)cc2)C1 (stereo not drawn),2.36,147.0*,109.2,-54.0,68.6,-6.1
O=C(Oc1ccc(-c2ccccc2)cc1)N1CCOCC1,2.25,137.1*,87.6,-40.6,60.5,18.3
O=C(CCCN1C(=O)c2cccnc2C1=O)Nc1ccc(Br)cc1,1.2,98.1,99.0,-0.4,6.0,3.0
COc1ccc(/C=C/C(=O)c2ccc(O)cc2)cc1CN1CCOCC1,3.7*,97.9,90.9,2.3,17.9,10.3
COc1ccccc1N1CCN(/N=C/C=C\c2ccco2)CC1,3.96*,136.9*,107.4,-41.3,72.6,-7.9
Cc1ccc(N/N=C(\C#N)C(=N)N2CCCCCC2)cc1,5.88*,136.2*,95.2,-40.6,167.9*,16.4
Cc1ccc(C)c(NC(=O)C2CCCN2/C=C/C(=O)C(F)(F)F)c1 (stereo not drawn),1.02,108.5,105.2,-9.3,-10.7,-11.5
Cc1cccn2c(N)c(-c3ccccc3)nc12,1.28,101.6,133.8*,-1.8,17.8,-34.6
N#Cc1ccccc1NC(=O)c1ccc(-c2ccccc2Cl)o1,2.09,137.8*,94.4,-45.8,45.3,8.1
CCCCC(CC)CNC(=O)Cn1c(=S)[nH]c2ncccc2c1=O (stereo not drawn),1.02,99.8,100.5,1.9,17.6,4.5
Cn1ncc2c1ncn1nc(COc3ccc4ccccc4c3)nc21,0.9,103.6,98.1,-4.0,-6.9,9.5
Cc1ccc(C(=O)NC2CCS(=O)(=O)C2)cc1S(=O)(=O)N1CCCCCC1 (stereo not drawn),1.36,95.0,101.1,3.4,-18.7,5.8
SMILES,NF-kB expr up,STAT1 activator,STAT3 act,STAT1 blocker,APP 5'UTR act,STAT3 inh
COc1ccc([N+](=O)[O-])cc1NC(=S)NC(NC(=O)C(c1ccccc1)c1ccccc1)C(Cl)(Cl)Cl (stereo not drawn),0.75,92.3,107.1,6.9,16.4,1.9
O=C(Nc1cccc(Cl)c1)C1C2CCC3C(CCC21)C3(Cl)Cl (stereo not drawn),1.36,108.0,108.2,-8.9,-5.2,-6.2
CCOC(=O)c1sc(NC(=O)COC(=O)C(CCSC)NC(C)=O)nc1C (stereo not drawn),1.15,91.4,106.1,9.6,.,-6.8
CCn1ccc(C(=O)Nc2ccc(N(C)C(C)=O)cc2)n1,1.92,103.7,106.5,-4.0,24.8,-3.3
CCOC(=O)C1=C(O)c2ccccc2C(=O)/C1=C\c1ccc(C)cc1,2.1,90.8,134.0*,10.3,1.4,-39.9
Cc1ccc(NC(=O)Nc2ccc(F)cc2)nc1,2.14,135.6*,97.0,-47.5,35.1,6.6
CC1CC1C(=O)Nc1nc(-c2ccc(Cl)s2)cs1 (stereo not drawn),1.11,90.3,83.4,10.2,14.5,23.5
COc1ccc(CNC(=O)c2ccc(Br)o2)cc1,1.18,104.6,100.0,-5.1,12.8,-2.8
COc1ccc(C(=O)/C=C/c2ccc(O)cc2)cc1,3.57*,106.6,.,-8.5,12.3,.
O=C(NCC1CCCO1)c1ccc2c(=O)n(Cc3ccco3)c(SCC(=O)N3CCCC3)nc2c1 (stereo not drawn),0.6,68.3,93.0,35.3*,17.4,19.2
Cc1ccc(C(=O)Nc2cnc3ccccn3c2=O)cc1,2.61,131.8*,86.6,-34.4,38.9,13.6
CC1=NN(c2ccccc2)C(=O)/C1=C\c1ccc(Br)s1,1.39,104.5,92.7,-5.0,.,8.9
S=C(Nc1ccccc1)Nc1nc2ccccc2n1CCOc1ccc(Br)cc1,1.05,92.6,100.4,8.1,10.5,-1.0
CC(C)(CNC(=O)/C=C/c1ccc(F)cc1)CNC(=O)/C=C/c1ccc(F)cc1,0.88,106.1,95.5,-6.7,-8.4,4.7
O=C(CNC(=O)c1ccccc1Cl)OCC(=O)N1CCc2ccccc21,2.71,133.6*,116.2,-36.9,9.3,-17.1
CCN(CCNCC(O)COCc1ccc(Cl)cc1)c1cccc(C)c1 (stereo not drawn),1.03,103.3,96.3,-3.5,0.0,4.4
CC(C)(Oc1ccc(Cl)cc1)C(=O)NCc1ccc(S(N)(=O)=O)cc1,1.08,97.0,103.0,0.1,0.5,1.2
COC(=O)c1ccc2c(=O)n(-c3ccccc3F)c(=S)[nH]c2c1,1.22,89.5,93.8,11.3,-14.7,15.2
Cc1ccc2c(c1)c(CC(=O)Nc1ccc(F)cc1)c(C(=O)O)n2C,1.17,92.0,102.7,8.6,-1.7,-6.4
N#CCC(=O)Nc1ncc(Cc2ccccc2Cl)s1,0.89,95.7,89.6,4.3,7.5,19.1
COc1cc(C(=O)c2ccccc2)c(OC)cc1C(=O)Nc1ccc(O)cc1,1.26,96.2,85.0,3.9,-2.9,22.5
O=C(CSc1ccccc1)Nc1ccc(C(=O)Nc2ccc(O)cc2)cc1,1.13,93.8,93.5,5.6,-1.8,9.4
